# Experimental data from different studies.
# Each line is one published result; the experiments were not run side by side.
# Target: Alpha-1D adrenergic receptor (ADRA1D, Homo sapiens, UniProt P25100)
# Concentration: 10 µM
# One construct used (P25100 1-572): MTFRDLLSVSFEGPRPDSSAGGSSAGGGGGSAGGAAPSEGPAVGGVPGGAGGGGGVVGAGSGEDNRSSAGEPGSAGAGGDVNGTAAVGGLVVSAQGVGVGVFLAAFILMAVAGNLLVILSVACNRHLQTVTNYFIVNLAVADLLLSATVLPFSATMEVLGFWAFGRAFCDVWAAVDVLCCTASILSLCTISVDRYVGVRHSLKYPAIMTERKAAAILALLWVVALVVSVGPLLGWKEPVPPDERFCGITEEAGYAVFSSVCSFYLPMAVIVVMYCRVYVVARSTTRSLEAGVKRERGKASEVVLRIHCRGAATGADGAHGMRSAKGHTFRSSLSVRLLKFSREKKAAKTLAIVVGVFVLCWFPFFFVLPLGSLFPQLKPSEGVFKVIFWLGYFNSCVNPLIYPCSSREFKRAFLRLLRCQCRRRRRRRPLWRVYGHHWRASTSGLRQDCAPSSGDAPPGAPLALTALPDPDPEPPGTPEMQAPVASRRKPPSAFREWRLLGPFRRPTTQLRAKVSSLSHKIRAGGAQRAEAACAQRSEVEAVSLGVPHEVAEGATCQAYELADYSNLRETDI
Compound,read-out,technique,inhibition [%]
CCCNc1nc2ccccc2n1Cc1ccc(Cl)cc1,ligand displacement,,10.2
CCN(CC)c1ccc(C2Nc3ccc(C(=O)c4ccccc4)cc3NC3=C2C(=O)CC(C)(C)C3)cc1 (centres unmarked),ligand displacement,radioligand,8
CC(=O)C1=C(C)N(c2cccc(C(F)(F)F)c2)C(=O)N[C@H]1c1ccc(C#N)nc1,ligand displacement,,7.7
N#Cc1cc(Cn2c(N3CCCC3)nc3ccccc32)ccc1F,ligand displacement,,-11.1
CCN(Cc1ccccc1C(F)(F)F)C(=O)C1CCN(S(=O)(=O)c2ccc3[nH]ncc3c2)CC1,ligand displacement,radioligand,5
O=C(Nc1ccc(S(=O)(=O)N2CCC(Cl)CC2)cc1)c1ccc([N+](=O)[O-])o1,ligand displacement,radioligand,8
CC(C)(C)OC(=O)N1CCCC1CNC1CCC(c2cc(F)ccc2F)(S(=O)(=O)c2ccc(Cl)cc2)CC1 (centres unmarked),cell-free assay,,22.5
O=C(c1ccc(F)cc1)N(Cc1ccccc1)C1CCCCC1,cell-free assay,,7
